{"source": "ChEMBL document CHEMBL1152709", "about": "“Tricyclic HIV integrase inhibitors: VI. SAR studies of 'benzyl flipped' C3-substituted pyrroloquinolines” (Bioorg Med Chem Lett, 2009)", "key": {"[1]": {"target": "Human immunodeficiency virus type 1 integrase (Human immunodeficiency virus 1, UniProt Q7ZJM1)", "sequence (Q7ZJM1 whole entry)": "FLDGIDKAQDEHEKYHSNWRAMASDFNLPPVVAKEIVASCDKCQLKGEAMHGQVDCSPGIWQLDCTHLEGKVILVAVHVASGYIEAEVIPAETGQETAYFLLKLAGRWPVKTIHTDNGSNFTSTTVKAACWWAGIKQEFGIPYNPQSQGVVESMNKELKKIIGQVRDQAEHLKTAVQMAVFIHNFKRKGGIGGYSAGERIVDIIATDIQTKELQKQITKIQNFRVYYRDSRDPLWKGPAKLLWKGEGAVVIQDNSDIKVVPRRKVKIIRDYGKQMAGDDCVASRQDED", "assay": "Inhibition of HIV1 HXB2 integrase strand transfer activity by microtiter assay", "outline": "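Strand transfer measured in a microtiter format using DIG-tagged target DNA, detected with anti-DIG antibody–horseradish peroxidase conjugate. IC50 reported in nM as the mean of at least two experiments.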"}, "[2]": {"system": "Human immunodeficiency virus 1", "assay": "Antiviral activity against HIV1 3B infected in human MT2 cells after 5 days by cell-titer assay in presence of 10% FBS", "assay_type": "functional, organism-based", "details": "Human immunodeficiency virus 1, 3B, MT2, 120 h", "outline": "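MT-2 cells infected with HIV-1 IIIB (m.o.i. 0.01, 3 h), then about 1.5 × 10⁴ cells per well added to 9 concentrations of 5-fold serially diluted drug in triplicate, in culture medium with 10% FBS. Incubated 5 days at 37 °C. Viability read by CellTiter-Glo chemiluminescence after 10 min lysis at room temperature. Values are means of at least two experiments.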"}, "[3]": {"system": "Human immunodeficiency virus 1", "assay": "Antiviral activity against HIV1 3B infected in human MT2 cells after 5 days by cell-titer method in presence of human serum albumin and alpha1-acid glycoprotein", "assay_type": "functional, organism-based", "details": "Human immunodeficiency virus 1, 3B, MT2, 120 h", "outline": "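Same MT-2/HIV-1 IIIB assay (m.o.i. 0.01, 5 days at 37 °C, CellTiter-Glo read-out), run in 10% FBS with or without HSA (35 mg/ml) or α1-AGP (1.5 mg/ml). The combined-protein (serum-adjusted) EC₅₀ was calculated from the EC₅₀ values with each protein alone, using an equation derived from competitive binding assumptions.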"}, "[4]": {"assay": "Oral bioavailability in rat at pH 2.2", "assay_type": "ADME, organism-based", "details": "in vivo", "outline": "(§1)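 Oral dosing of parent compound as a solution in EtOH, PG, PEG400 and citric acid at pH 2.2, alongside an i.v. group (pH 3.3). F (%) was calculated from p.o. versus i.v. AUC. Values are the mean of three animals per study.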"}, "[5]": {"assay": "Half life in iv dosed rat at pH 3.3", "assay_type": "ADME, organism-based", "details": "in vivo", "outline": "(§2)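 Parent compound given i.v. as a solution in EtOH, PG, PEG400 and citric acid at pH 3.3. Total body clearance and T½ were derived from the i.v. group. Values are the mean of three animals per study.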"}, "[6]": {"assay": "Clearance in iv dosed rat at pH 3.3", "assay_type": "ADME, organism-based", "details": "in vivo", "outline": "as §2"}, "[7]": {"assay": "Oral bioavailability in dog at pH 2.2", "assay_type": "ADME, organism-based, Canis lupus familiaris", "details": "in vivo", "outline": "as §1"}, "[8]": {"assay": "Half life in iv dosed dog at pH 3.3", "assay_type": "ADME, organism-based, Canis lupus familiaris", "details": "in vivo", "outline": "as §2"}, "[9]": {"assay": "Clearance in iv dosed dog at pH 3.3", "assay_type": "ADME, organism-based, Canis lupus familiaris", "details": "in vivo", "outline": "as §2"}}}
{"smiles": "COc1c2c(c(O)c3ncc(Cc4ccc(F)cc4)cc13)C(=O)N(Cc1ccc(F)cc1)C2", "values": [{"measurement": "IC50", "setting": "[1]", "result": 600, "unit": "nM"}, {"measurement": "EC50", "setting": "[2]", "result": 105, "unit": "nM"}]}
{"smiles": "CN1Cc2c(c(O)c3ncc(Cc4ccc(F)cc4)cc3c2N(C)S(C)(=O)=O)C1=O", "values": [{"measurement": "IC50", "setting": "[1]", "result": 80, "unit": "nM"}, {"measurement": "EC50", "setting": "[2]", "result": 2, "unit": "nM"}, {"measurement": "EC50", "setting": "[3]", "result": 7, "unit": "nM"}, {"measurement": "bioavailability", "setting": "[4]", "result": 12, "unit": "%"}, {"measurement": "half-life", "setting": "[5]", "result": 0.4, "unit": "h"}, {"measurement": "clearance", "setting": "[6]", "result": 8.17, "unit": "mL/min/kg"}, {"measurement": "bioavailability", "setting": "[7]", "result": 47, "unit": "%"}, {"measurement": "half-life", "setting": "[8]", "result": 4.4, "unit": "h"}, {"measurement": "clearance", "setting": "[9]", "result": 2.17, "unit": "mL/min/kg"}]}
{"smiles": "COc1c2c(c(O)c3ncc(Cc4ccc(F)cc4)cc13)C(=O)N(C)C2", "values": [{"measurement": "IC50", "setting": "[1]", "result": 100, "unit": "nM"}, {"measurement": "EC50", "setting": "[2]", "result": 20, "unit": "nM"}]}
{"smiles": "COc1c2c(c(O)c3ncc(Cc4ccc(F)cc4)cc13)C(=O)NC2", "values": [{"measurement": "IC50", "setting": "[1]", "result": 14, "unit": "nM"}, {"measurement": "EC50", "setting": "[2]", "result": 16, "unit": "nM"}, {"measurement": "EC50", "setting": "[3]", "result": 27, "unit": "nM"}]}
{"smiles": "CN1Cc2c(c(O)c3ncc(Cc4ccc(F)c(Cl)c4)cc3c2N(C)S(C)(=O)=O)C1=O", "values": [{"measurement": "IC50", "setting": "[1]", "result": 265, "unit": "nM"}, {"measurement": "EC50", "setting": "[2]", "result": 1.1, "unit": "nM"}, {"measurement": "EC50", "setting": "[3]", "result": 35, "unit": "nM"}, {"measurement": "bioavailability", "setting": "[4]", "result": 11, "unit": "%"}, {"measurement": "half-life", "setting": "[5]", "result": 1.7, "unit": "h"}, {"measurement": "clearance", "setting": "[6]", "result": 3.67, "unit": "mL/min/kg"}, {"measurement": "bioavailability", "setting": "[7]", "result": 60, "unit": "%"}, {"measurement": "half-life", "setting": "[8]", "result": 8.8, "unit": "h"}, {"measurement": "clearance", "setting": "[9]", "result": 2, "unit": "mL/min/kg"}]}
